By LD50 is commonly meant the dose at which mortality reaches 50%. Lower therefore signals greater toxicity. Usually inhibition in vivo stands for how much of the control response was suppressed. Higher therefore signals a strong effect.

The record followed here is ChEMBL document CHEMBL1123658, “1-(2-pyridinyl)piperazine derivatives with antianaphylactic, antibronchospastic, and mast cell stabilizing activities” (J Med Chem, 1987).

A short description of data set [1]: In vivo toxic effect was determined in mouse after intraperitoneal administration with 10% aqueous acacia gum; value ranges from 0.85-1.18. The class given is toxicity, organism-based. The settings on record: ip. The procedure, abridged: (§1)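 Female albino mice (20-30 g), 10 animals per dose, dosed intraperitoneally with compound in solution or suspension; compounds tested as salts unless noted. Mortality was recorded over 7 days.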

In data set [2] the test system is Rattus norvegicus. Description: Rat PCA Test(50% inhibition of spot areas)in the female albino rats after (ip) administration in 10% aqueous acacia gum; value ranges from 114-198. In kind it is functional. Conditions: read-out: ID50 (the source's name). Summed up:
(§2)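 Female albino rats (200–250 g) received intradermal ventral injections of rat anti-egg-albumin antiserum; donors were raised with egg albumin im plus H. pertussis ip, and serum was taken at 12 days. 24 h later, compound was given ip in 10% acacia gum (10 mL/kg), 10 rats/group. Challenge 30 min later was iv 0.3% egg albumin plus 1% Evans blue. Blued areas were measured 30 min after challenge.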

Data set [3] is described as follows: In vivo toxic effect was determined in mouse after oral administration with 10% aqueous acacia gum; value ranges from 0.68-1.24. In kind it is toxicity, organism-based. The procedure, abridged: (§3)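 Female albino mice, 20-30 g. Compound given orally as solution or suspension in 10% aqueous acacia gum, 10 animals per dose. Deaths recorded over 7 days.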
Another data set relates to Cavia porcellus. Put plainly: Antibronchospatic activity determined by histamine stimulated bronchospasm inhibition in guinea pigs after(i.v.) administration. In kind it is functional, Bronchiole. Summed up:
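Guinea pigs, Konzett–Rössler preparation. Bronchospasm was induced with histamine. Compound was given iv (1 mL/kg) 1 min before the agonist, dissolved in saline or saline with slight excess HCl or CH3SO3H (pH 3.5–4). Three doses were tested in duplicate, chosen to give 20–90% inhibition. ID75 was read graphically from log dose–response curves.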

Data set [4] can be described thus: In vivo toxic effect was determined in mouse after oral administration with 10% aqueous acacia gum; value ranges from 0.50-0.68. In kind it is toxicity, organism-based.
The nature of data set [5]: In vivo toxic effect was determined in mouse after intraperitoneal administration with 10% aqueous acacia gum; value ranges from 0.29-0.42. The class given is toxicity, organism-based. The settings on record: ip. The procedure, abridged:
as §1

The subject of data set [6] is Rattus norvegicus. Put plainly: Rat PCA Test(50% inhibition of spot areas)in the female albino rats after oral administration in 10% aqueous acacia gum; value ranges from 1.7-2.4. The class given is functional. The settings on record: read-out: ID50 (the source's name). Summed up:
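Female rats (200-250 g) were passively sensitized by ventral intradermal anti-egg-albumin antiserum. This was raised in rats by intramuscular 1% egg albumin plus ip H. pertussis vaccine, with serum taken at 12 days. After 24 h, groups of 10 were dosed orally with compound or vehicle (10 mL/kg). At 60 min, iv challenge used 0.3% egg albumin with 1% Evans blue. Blued areas were measured after 30 min.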

In data set [7] the test system is Rattus norvegicus. Description: Inhibition of mast cell degranulation was assessed in female albino rats at a dose of 2 umol/kg iv. The class given is functional.
The test system of data set [8] is Rattus norvegicus. Put plainly: Rat PCA Test(50% inhibition of spot areas)in the female albino rats after (ip) administration in 10% aqueous acacia gum. In kind it is functional. Conditions: read-out: ID50 (the source's name). The procedure, abridged:
as §2

Data set [9] in a line: In vivo toxic effect was determined in mouse after intraperitoneal administration with 10% aqueous acacia gum; value ranges from 5.14-9.14. In kind it is toxicity, organism-based. The settings on record: ip. Summed up: as §1
The nature of data set [10]: In vivo toxic effect was determined in mouse after intraperitoneal administration with 10% aqueous acacia gum; value ranges from 0.43-0.73. The class given is toxicity, organism-based. The settings on record: ip. The procedure, abridged: as §1
The nature of data set [11]: In vivo toxic effect was determined in mouse after oral administration with 10% aqueous acacia gum; value ranges from 0.84-1.62. In kind it is toxicity, organism-based. The procedure, abridged: as §3

In the case of `Cl.Nc1cccc(NC(=O)CCN2CCN(c3ccccn3)CC2)c1`, the LD50 came out at 900 µmol/kg in data set [1] and 850 µmol/kg in [3]. Further, the ED50 in the data set on Rattus norvegicus [2] amounted to 148 µmol/kg. Further, the ID75 in the data set on Cavia porcellus stood at 0.61 µM/kg.
On to `CN1CCC(=C2c3ccccc3CC(=O)c3sccc32)CC1` [KETOTIFEN], for which the LD50 was found to be 580 µmol/kg in data set [4] and 350 µmol/kg in data set [5]. Also, the ED50 with Rattus norvegicus [6] was determined as 2 µmol/kg. The ID75 in the data set with Cavia porcellus is 0.0015 µM/kg. This compound came in with an inhibition in vivo at 2 µmol/kg in the data set on Rattus norvegicus [7] of 22%.
For `CCOC(=O)CC(C)N1CCN(c2ccccn2)CC1.Cl.Cl` (stereo unspecified), the ED50 in the data set on Rattus norvegicus [8] is more than 857 µmol/kg. The compound also yielded a 50% lethal dose (LD50) in data set [9] of 6850 µmol/kg. The ID75 in the data set with Cavia porcellus came out at 4.14 µM/kg.
As for `Cl.Cl.O=C(CCN1CCN(c2ccccn2)CC1)Nc1cccc(C(F)(F)F)c1`, the ED50 in the data set with Rattus norvegicus [8] was more than 55 µmol/kg. Further, the LD50 in [10] turned out to be 560 µmol/kg; in data set [11] it was 1170 µmol/kg. This compound also yielded an ID75 in the data set on Cavia porcellus of 0.65 µM/kg.
